Test results taken from ChEMBL document CHEMBL3352345, “Design, synthesis and biological evaluation of novel thieno[3,2-d]pyrimidine derivatives containing diaryl urea moiety as potent antitumor agents” (Eur J Med Chem, 2014).

How the values were obtained:
Assay type in all cases: functional, cell-based
[1] = Cytotoxicity against human H460 cells after 72 hrs by MTT assay; settings: NCI-H460, 72 h
Procedure, shortened: (§1)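 Cells suspended in MEM medium, plated and incubated 24 h at 37 °C in 5% CO₂, then exposed to compounds at indicated final concentrations for 72 h. IC₅₀ from averages of three determinations, relative to DMSO vehicle control.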

HT-29 = assay: Cytotoxicity against human HT-29 cells after 72 hrs by MTT assay; settings: HT-29, 72 h; procedure, shortened: as §1
[2] = Cytotoxicity against human MKN45 cells after 72 hrs by MTT assay; settings: MKN-45, 72 h; procedure, shortened: as §1
MDA-MB-231 = assay: Cytotoxicity against human MDA-MB-231 cells after 72 hrs by MTT assay; settings: MDA-MB-231, 72 h; procedure, shortened: as §1

For `Cc1ccc(NC(=O)Nc2ccc(-c3nc(NCCCN(C)C)c4sc(Cl)c(Cl)c4n3)cc2)cc1`, the IC50 [1] was 1110 nM, the IC50 (HT-29) was 1320 nM and the IC50 [2] was 3700 nM. For the same molecule, the IC50 (MDA-MB-231) was 4980 nM.

With `CCN(CC)CCNc1nc(-c2ccc(NC(=O)Nc3ccccc3Cl)cc2)nc2ccsc12` the IC50 [1] was 320 nM, the IC50 (HT-29) was 620 nM and the IC50 [2] was 750 nM. It also gave an IC50 (MDA-MB-231) of 680 nM.

Molecule `CCN(CC)CCCNc1nc(-c2ccc(NC(=O)Nc3ccc(C)cc3)cc2)nc2c(Cl)c(Cl)sc12` has an IC50 [1] of 1240 nM, an IC50 (HT-29) of 890 nM and an IC50 [2] of 3320 nM. For the same molecule, the IC50 (MDA-MB-231) was 3040 nM.

Molecule `CN(C)CCCNc1nc(-c2ccc(NC(=O)Nc3ccc(Cl)cc3)cc2)nc2c(Cl)c(Cl)sc12` has an IC50 [1] of 230 nM, an IC50 (HT-29) of 330 nM and an IC50 [2] of 1530 nM. It also gave an IC50 (MDA-MB-231) of 1160 nM.

For `CN(C)CCNc1nc(-c2ccc(NC(=O)Nc3ccccc3F)cc2)nc2ccsc12`, the IC50 [1] was 410 nM, the IC50 (HT-29) was 510 nM and the IC50 [2] was 530 nM. For the same molecule, the IC50 (MDA-MB-231) was 600 nM.

`CN(C)CCNc1nc(-c2ccc(NC(=O)Nc3ccccc3)cc2)nc2ccsc12` gave an IC50 [1] of 640 nM, an IC50 (HT-29) of 620 nM and an IC50 [2] of 1120 nM. The IC50 (MDA-MB-231) was 1310 nM.

`CN(C)CCNc1nc(-c2ccc(NC(=O)Nc3ccc(Cl)cc3)cc2)nc2ccsc12` gave an IC50 [1] of 130 nM, an IC50 (HT-29) of 95 nM and an IC50 [2] of 250 nM. It also gave an IC50 (MDA-MB-231) of 310 nM.

For `CCN(CC)CCCNc1nc(-c2ccc(NC(=O)Nc3ccccc3)cc2)nc2c(Cl)c(Cl)sc12`, the IC50 [1] was 850 nM, the IC50 (HT-29) was 820 nM and the IC50 [2] was 1640 nM. It also gave an IC50 (MDA-MB-231) of 1780 nM.

Molecule `CN(C)CCNc1nc(-c2ccc(NC(=O)Nc3ccc(Cl)cc3Cl)cc2)nc2c(Cl)c(Cl)sc12` has an IC50 [1] of 1520 nM, an IC50 (HT-29) of 1280 nM and an IC50 [2] of 3460 nM. It also gave an IC50 (MDA-MB-231) of 3500 nM.

With `CCN(CC)CCCNc1nc(-c2ccc(NC(=O)Nc3ccccc3F)cc2)nc2ccsc12` the IC50 [1] was 370 nM, the IC50 (HT-29) was 550 nM and the IC50 [2] was 580 nM. For the same molecule, the IC50 (MDA-MB-231) was 860 nM.

`CN(C)CCCNc1nc(-c2ccc(NC(=O)Nc3ccccc3F)cc2)nc2ccsc12` showed an IC50 [1] of 530 nM, an IC50 (HT-29) of 470 nM and an IC50 [2] of 730 nM. For the same molecule, the IC50 (MDA-MB-231) was 660 nM.

Work on `CCN(CC)CCCNc1nc(-c2ccc(NC(=O)Nc3ccccc3)cc2)nc2ccsc12` yielded an IC50 [1] of 680 nM, an IC50 (HT-29) of 730 nM and an IC50 [2] of 980 nM. It also gave an IC50 (MDA-MB-231) of 1230 nM.

`CCN(CC)CCNc1nc(-c2ccc(NC(=O)Nc3ccc(Cl)cc3)cc2)nc2c(Cl)c(Cl)sc12` gave an IC50 [1] of 320 nM, an IC50 (HT-29) of 430 nM and an IC50 [2] of 890 nM. It also gave an IC50 (MDA-MB-231) of 750 nM.

With `CN(C)CCCNc1nc(-c2ccc(NC(=O)Nc3ccccc3Cl)cc2)nc2ccsc12` the IC50 [1] was 430 nM, the IC50 (HT-29) was 390 nM and the IC50 [2] was 690 nM. The IC50 (MDA-MB-231) was 590 nM.

`CCN(CC)CCCNc1nc(-c2ccc(NC(=O)Nc3ccc(F)cc3)cc2)nc2ccsc12` gave an IC50 [1] of 290 nM, an IC50 (HT-29) of 340 nM and an IC50 [2] of 470 nM. It also gave an IC50 (MDA-MB-231) of 530 nM.

`CCN(CC)CCCNc1nc(-c2ccc(NC(=O)Nc3ccc(Cl)cc3Cl)cc2)nc2c(Cl)c(Cl)sc12` gave an IC50 [1] of 1170 nM, an IC50 (HT-29) of 1230 nM and an IC50 [2] of 5720 nM. The IC50 (MDA-MB-231) was 3940 nM.

For `CCN(CC)CCNc1nc(-c2ccc(NC(=O)Nc3ccccc3F)cc2)nc2ccsc12`, the IC50 [1] was 430 nM, the IC50 (HT-29) was 610 nM and the IC50 [2] was 1040 nM. The IC50 (MDA-MB-231) was 580 nM.

With `CS(=O)(=O)N1CCN(Cc2cc3nc(-c4cccc5[nH]ncc45)nc(N4CCOCC4)c3s2)CC1` [PICTILISIB] the IC50 [2] was 600 nM.

For `CN(C)CCCNc1nc(-c2ccc(NC(=O)Nc3ccc(Cl)cc3Cl)cc2)nc2ccsc12`, the IC50 [1] was 1020 nM, the IC50 (HT-29) was 1860 nM and the IC50 [2] was 2270 nM. It also gave an IC50 (MDA-MB-231) of 1860 nM.

Molecule `CN(C)CCNc1nc(-c2ccc(NC(=O)Nc3ccc(F)cc3)cc2)nc2ccsc12` has an IC50 [1] of 390 nM, an IC50 (HT-29) of 350 nM and an IC50 [2] of 330 nM. For the same molecule, the IC50 (MDA-MB-231) was 540 nM.

For `CCN(CC)CCNc1nc(-c2ccc(NC(=O)Nc3ccc(F)cc3)cc2)nc2c(Cl)c(Cl)sc12`, the IC50 [1] was 500 nM, the IC50 (HT-29) was 650 nM and the IC50 [2] was 1370 nM. It also gave an IC50 (MDA-MB-231) of 1130 nM.

With `CN(C)CCNc1nc(-c2ccc(NC(=O)Nc3ccc(Cl)cc3Cl)cc2)nc2ccsc12` the IC50 [1] was 1650 nM, the IC50 (HT-29) was 1320 nM and the IC50 [2] was 2360 nM. The IC50 (MDA-MB-231) was 2450 nM.

With `CN(C)CCNc1nc(-c2ccc(NC(=O)Nc3ccc(F)cc3)cc2)nc2c(Cl)c(Cl)sc12` the IC50 [1] was 590 nM, the IC50 (HT-29) was 890 nM and the IC50 [2] was 1350 nM. It also gave an IC50 (MDA-MB-231) of 1240 nM.

In the case of `CCN(CC)CCNc1nc(-c2ccc(NC(=O)Nc3ccccc3Cl)cc2)nc2c(Cl)c(Cl)sc12`, the IC50 [1] is reported as 460 nM, the IC50 (HT-29) is reported as 550 nM and the IC50 [2] is reported as 1130 nM. It also gave an IC50 (MDA-MB-231) of 1410 nM.

With `CN(C)CCNc1nc(-c2ccc(NC(=O)Nc3ccccc3Cl)cc2)nc2c(Cl)c(Cl)sc12` the IC50 [1] was 440 nM, the IC50 (HT-29) was 570 nM and the IC50 [2] was 1170 nM. It also gave an IC50 (MDA-MB-231) of 1350 nM.

Work on `CCN(CC)CCCNc1nc(-c2ccc(NC(=O)Nc3ccccc3Cl)cc2)nc2ccsc12` yielded an IC50 [1] of 200 nM, an IC50 (HT-29) of 340 nM and an IC50 [2] of 390 nM. It also gave an IC50 (MDA-MB-231) of 500 nM.

Molecule `CCN(CC)CCCNc1nc(-c2ccc(NC(=O)Nc3ccccc3Cl)cc2)nc2c(Cl)c(Cl)sc12` has an IC50 [1] of 330 nM, an IC50 (HT-29) of 410 nM and an IC50 [2] of 1450 nM. The IC50 (MDA-MB-231) was 970 nM.

`CCN(CC)CCNc1nc(-c2ccc(NC(=O)Nc3ccc(C)cc3)cc2)nc2c(Cl)c(Cl)sc12` showed an IC50 [1] of 840 nM, an IC50 (HT-29) of 950 nM and an IC50 [2] of 1450 nM. For the same molecule, the IC50 (MDA-MB-231) was 2010 nM.

`CN(C)CCCNc1nc(-c2ccc(NC(=O)Nc3ccc(Cl)cc3Cl)cc2)nc2c(Cl)c(Cl)sc12` gave an IC50 [1] of 980 nM, an IC50 (HT-29) of 1320 nM and an IC50 [2] of 2560 nM. It also gave an IC50 (MDA-MB-231) of 3490 nM.

In the case of `CCN(CC)CCNc1nc(-c2ccc(NC(=O)Nc3ccc(Cl)cc3)cc2)nc2ccsc12`, the IC50 [1] is reported as 190 nM, the IC50 (HT-29) is reported as 150 nM and the IC50 [2] is reported as 370 nM. For the same molecule, the IC50 (MDA-MB-231) was 550 nM.

With `CCN(CC)CCNc1nc(-c2ccc(NC(=O)Nc3ccc(Cl)cc3Cl)cc2)nc2ccsc12` the IC50 [1] was 1890 nM, the IC50 (HT-29) was 1940 nM and the IC50 [2] was 1520 nM. It also gave an IC50 (MDA-MB-231) of 2480 nM.

With `CCN(CC)CCCNc1nc(-c2ccc(NC(=O)Nc3ccc(F)cc3)cc2)nc2c(Cl)c(Cl)sc12` the IC50 [1] was 450 nM, the IC50 (HT-29) was 350 nM and the IC50 [2] was 1700 nM. For the same molecule, the IC50 (MDA-MB-231) was 1630 nM.

`CCN(CC)CCNc1nc(-c2ccc(NC(=O)Nc3ccc(Cl)cc3Cl)cc2)nc2c(Cl)c(Cl)sc12` showed an IC50 [1] of 1300 nM, an IC50 (HT-29) of 1140 nM and an IC50 [2] of 1770 nM. It also gave an IC50 (MDA-MB-231) of 1920 nM.

For `CN(C)CCCNc1nc(-c2ccc(NC(=O)Nc3ccccc3Cl)cc2)nc2c(Cl)c(Cl)sc12`, the IC50 [1] was 490 nM, the IC50 (HT-29) was 820 nM and the IC50 [2] was 1330 nM. The IC50 (MDA-MB-231) was 1560 nM.

Work on `CCN(CC)CCCNc1nc(-c2ccc(NC(=O)Nc3ccc(Cl)cc3)cc2)nc2c(Cl)c(Cl)sc12` yielded an IC50 [1] of 270 nM, an IC50 (HT-29) of 250 nM and an IC50 [2] of 720 nM. The IC50 (MDA-MB-231) was 660 nM.

Work on `CN(C)CCNc1nc(-c2ccc(NC(=O)Nc3ccc(Cl)cc3)cc2)nc2c(Cl)c(Cl)sc12` yielded an IC50 [1] of 300 nM, an IC50 (HT-29) of 460 nM and an IC50 [2] of 910 nM. The IC50 (MDA-MB-231) was 870 nM.

In the case of `Cc1ccc(NC(=O)Nc2ccc(-c3nc(NCCN(C)C)c4sccc4n3)cc2)cc1`, the IC50 [1] is reported as 1880 nM, the IC50 (HT-29) is reported as 2150 nM and the IC50 [2] is reported as 2380 nM. For the same molecule, the IC50 (MDA-MB-231) was 2180 nM.

In the case of `CN(C)CCCNc1nc(-c2ccc(NC(=O)Nc3ccc(F)cc3)cc2)nc2c(Cl)c(Cl)sc12`, the IC50 [1] is reported as 650 nM, the IC50 (HT-29) is reported as 430 nM and the IC50 [2] is reported as 1120 nM. It also gave an IC50 (MDA-MB-231) of 980 nM.

For `CN(C)CCNc1nc(-c2ccc(NC(=O)Nc3ccccc3Cl)cc2)nc2ccsc12`, the IC50 [1] was 230 nM, the IC50 (HT-29) was 310 nM and the IC50 [2] was 850 nM. For the same molecule, the IC50 (MDA-MB-231) was 550 nM.

With `CCN(CC)CCCNc1nc(-c2ccc(NC(=O)Nc3ccc(C)cc3)cc2)nc2ccsc12` the IC50 [1] was 1240 nM, the IC50 (HT-29) was 1620 nM and the IC50 [2] was 1760 nM. The IC50 (MDA-MB-231) was 1980 nM.
